# Data: ChEMBL document CHEMBL5653631, “A Potent and Selective ULK1 Inhibitor Suppresses Autophagy and Sensitizes Cancer Cells to Nutrient Stress” (iScience, 2018)
# What was measured:
# [1] = biological target: Tyrosine-protein kinase BTK (Homo sapiens) (UniProt Q06187); test: Inhibition of human recombinant BTK at 500 nM related to control ULK1
# [2] = biological target: RAC-beta serine/threonine-protein kinase (Homo sapiens) (UniProt P31751); test: Inhibition of human recombinant AKT2 at 500 nM in presence of ATP by radiometric assay relative to control
# Sequence of RAC-beta serine/threonine-protein kinase (Homo sapiens) (P31751 whole entry): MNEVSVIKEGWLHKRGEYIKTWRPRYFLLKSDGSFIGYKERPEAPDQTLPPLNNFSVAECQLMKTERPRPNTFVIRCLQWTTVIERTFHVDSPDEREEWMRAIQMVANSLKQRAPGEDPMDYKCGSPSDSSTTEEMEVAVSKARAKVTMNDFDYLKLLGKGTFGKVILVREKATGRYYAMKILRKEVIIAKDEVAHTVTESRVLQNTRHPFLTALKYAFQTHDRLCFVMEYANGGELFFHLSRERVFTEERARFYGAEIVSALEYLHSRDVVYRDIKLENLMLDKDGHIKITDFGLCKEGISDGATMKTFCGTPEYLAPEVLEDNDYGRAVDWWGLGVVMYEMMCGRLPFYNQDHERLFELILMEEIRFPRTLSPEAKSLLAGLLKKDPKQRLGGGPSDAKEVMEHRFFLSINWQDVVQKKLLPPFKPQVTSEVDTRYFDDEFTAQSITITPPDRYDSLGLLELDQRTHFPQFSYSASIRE
# In short: (§1)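 Panel of 327 recombinant human kinases in radiometric activity assays, each screened in duplicate at a single inhibitor concentration; percent activity remaining relative to vehicle control, percent inhibition taken as 100 minus activity remaining.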
# [3] = biological target: T1, Receptor-interacting serine/threonine-protein kinase 1 (Homo sapiens) (UniProt Q13546); test: Inhibition of human recombinant RIPK1 at 500 nM related to control ULK1
# T1 sequence (whole entry): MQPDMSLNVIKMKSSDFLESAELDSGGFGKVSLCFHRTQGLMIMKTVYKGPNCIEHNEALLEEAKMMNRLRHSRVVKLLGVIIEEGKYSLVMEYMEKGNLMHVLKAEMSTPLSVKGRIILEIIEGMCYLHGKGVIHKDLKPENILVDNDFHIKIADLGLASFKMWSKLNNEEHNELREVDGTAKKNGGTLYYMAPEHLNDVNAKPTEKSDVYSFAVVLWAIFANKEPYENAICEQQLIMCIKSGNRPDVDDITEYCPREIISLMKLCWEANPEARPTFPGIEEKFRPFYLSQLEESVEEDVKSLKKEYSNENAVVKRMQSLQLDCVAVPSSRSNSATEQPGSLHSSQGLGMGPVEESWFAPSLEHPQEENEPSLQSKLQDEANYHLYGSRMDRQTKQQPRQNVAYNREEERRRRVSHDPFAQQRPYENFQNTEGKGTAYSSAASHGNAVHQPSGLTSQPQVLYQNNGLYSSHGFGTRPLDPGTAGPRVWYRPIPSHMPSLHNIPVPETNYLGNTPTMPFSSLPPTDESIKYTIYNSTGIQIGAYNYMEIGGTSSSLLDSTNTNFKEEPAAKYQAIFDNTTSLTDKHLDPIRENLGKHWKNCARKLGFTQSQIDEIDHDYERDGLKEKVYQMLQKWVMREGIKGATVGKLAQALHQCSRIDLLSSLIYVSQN
# [4] = biological target: PAS domain-containing serine/threonine-protein kinase (Homo sapiens) (UniProt Q96RG2); test: Inhibition of human recombinant PASK at 500 nM in presence of ATP by radiometric assay relative to control
# Sequence of PAS domain-containing serine/threonine-protein kinase (Homo sapiens) (Q96RG2 whole entry, the tested form may be a part): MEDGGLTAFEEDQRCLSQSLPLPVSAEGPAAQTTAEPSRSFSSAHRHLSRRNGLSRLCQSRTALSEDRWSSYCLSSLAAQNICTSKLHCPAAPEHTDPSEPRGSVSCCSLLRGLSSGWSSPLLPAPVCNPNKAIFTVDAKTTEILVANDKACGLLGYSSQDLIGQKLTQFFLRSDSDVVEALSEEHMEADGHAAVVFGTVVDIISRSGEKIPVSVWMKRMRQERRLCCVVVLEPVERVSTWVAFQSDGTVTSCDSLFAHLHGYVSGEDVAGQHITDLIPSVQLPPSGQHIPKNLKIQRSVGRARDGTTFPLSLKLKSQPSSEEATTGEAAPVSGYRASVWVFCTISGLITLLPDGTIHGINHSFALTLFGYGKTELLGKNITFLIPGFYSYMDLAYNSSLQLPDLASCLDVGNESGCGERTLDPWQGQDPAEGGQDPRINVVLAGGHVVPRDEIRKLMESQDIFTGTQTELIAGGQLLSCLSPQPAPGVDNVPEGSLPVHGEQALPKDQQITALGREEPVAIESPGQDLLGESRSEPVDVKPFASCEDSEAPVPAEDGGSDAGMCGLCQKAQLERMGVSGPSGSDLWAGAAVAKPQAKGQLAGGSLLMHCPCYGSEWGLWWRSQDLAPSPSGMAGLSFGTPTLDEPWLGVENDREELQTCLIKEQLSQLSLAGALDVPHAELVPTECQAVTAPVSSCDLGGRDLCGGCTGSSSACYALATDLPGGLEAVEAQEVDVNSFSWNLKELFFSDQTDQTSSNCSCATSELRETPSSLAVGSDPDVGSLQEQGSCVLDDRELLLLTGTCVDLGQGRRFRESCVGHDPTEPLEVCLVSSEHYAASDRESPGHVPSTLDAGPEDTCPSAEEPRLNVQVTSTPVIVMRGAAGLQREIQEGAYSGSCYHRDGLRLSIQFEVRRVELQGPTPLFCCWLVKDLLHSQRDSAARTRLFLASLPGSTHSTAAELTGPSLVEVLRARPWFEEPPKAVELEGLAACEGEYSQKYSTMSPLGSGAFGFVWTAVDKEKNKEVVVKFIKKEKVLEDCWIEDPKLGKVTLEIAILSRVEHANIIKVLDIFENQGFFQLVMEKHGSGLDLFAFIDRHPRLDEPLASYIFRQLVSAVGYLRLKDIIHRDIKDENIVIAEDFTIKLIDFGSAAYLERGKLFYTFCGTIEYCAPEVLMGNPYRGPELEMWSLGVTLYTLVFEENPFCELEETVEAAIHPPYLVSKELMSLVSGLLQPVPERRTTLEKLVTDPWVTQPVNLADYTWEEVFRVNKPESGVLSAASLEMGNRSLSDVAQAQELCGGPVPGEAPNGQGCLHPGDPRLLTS
# [5] = biological target: Serine/threonine-protein kinase pim-1 (Homo sapiens) (UniProt P11309); test: Inhibition of human recombinant PIM1 at 15 nM related to control ULK1
# Sequence of Serine/threonine-protein kinase pim-1 (Homo sapiens) (P11309 whole entry, looked up): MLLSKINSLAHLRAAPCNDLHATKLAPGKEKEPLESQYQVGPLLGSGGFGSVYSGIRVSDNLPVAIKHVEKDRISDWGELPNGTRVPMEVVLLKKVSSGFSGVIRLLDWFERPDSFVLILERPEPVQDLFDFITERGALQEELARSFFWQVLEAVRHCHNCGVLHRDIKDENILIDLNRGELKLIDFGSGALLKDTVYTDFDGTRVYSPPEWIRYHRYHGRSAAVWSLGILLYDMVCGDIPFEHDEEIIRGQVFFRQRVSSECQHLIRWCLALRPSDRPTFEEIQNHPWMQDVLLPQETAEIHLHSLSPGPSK
# [6] = tested on: G protein-coupled receptor kinase 7 (Homo sapiens); test: Inhibition of human recombinant GPRK7 at 15 nM in presence of ATP by radiometric assay relative to control
# [7] = biological target: Protein kinase C gamma type (Homo sapiens) (UniProt P05129); test: Inhibition of human recombinant PKCg at 40 nM in presence of ATP by radiometric assay relative to control
# [8] = biological target: T2, MAP kinase-activated protein kinase 5 (Homo sapiens) (UniProt Q8IW41); test: Inhibition of human recombinant MAPKAPK5 at 40 nM in presence of ATP by radiometric assay relative to control
# T2 sequence (whole entry): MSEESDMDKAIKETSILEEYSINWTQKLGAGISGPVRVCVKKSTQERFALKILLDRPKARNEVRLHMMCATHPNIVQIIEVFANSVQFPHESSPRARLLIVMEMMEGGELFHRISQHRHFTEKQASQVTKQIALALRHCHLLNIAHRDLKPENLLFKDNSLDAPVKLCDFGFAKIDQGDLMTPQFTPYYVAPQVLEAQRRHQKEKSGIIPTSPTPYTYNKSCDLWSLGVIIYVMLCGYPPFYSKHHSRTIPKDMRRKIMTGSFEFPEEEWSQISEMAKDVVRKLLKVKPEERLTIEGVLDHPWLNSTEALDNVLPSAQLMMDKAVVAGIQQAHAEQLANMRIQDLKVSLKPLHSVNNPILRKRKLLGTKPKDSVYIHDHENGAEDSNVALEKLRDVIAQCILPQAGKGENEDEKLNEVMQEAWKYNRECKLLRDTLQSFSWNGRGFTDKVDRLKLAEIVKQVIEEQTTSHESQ
# [9] = biological target: Calcium/calmodulin-dependent protein kinase kinase 2 (Homo sapiens) (UniProt Q96RR4); test: Inhibition of human recombinant CaMKK2 at 40 nM related to control ULK1
# [10] = biological target: Fibroblast growth factor receptor 4 (Homo sapiens) (UniProt P22455); test: Inhibition of human recombinant FGFR4 at 40 nM related to control ULK1
# [11] = biological target: RAC-beta serine/threonine-protein kinase (Homo sapiens) (UniProt P31751); test: Inhibition of human recombinant AKT2 at 40 nM in presence of ATP by radiometric assay relative to control; in short: as §1
# [12] = biological target: Serine/threonine-protein kinase 26 (Homo sapiens) (UniProt Q9P289); test: Inhibition of human recombinant MST4 at 40 nM in presence of ATP by radiometric assay relative to control
# Sequence of Serine/threonine-protein kinase 26 (Homo sapiens) (Q9P289 2-416 limits assumed): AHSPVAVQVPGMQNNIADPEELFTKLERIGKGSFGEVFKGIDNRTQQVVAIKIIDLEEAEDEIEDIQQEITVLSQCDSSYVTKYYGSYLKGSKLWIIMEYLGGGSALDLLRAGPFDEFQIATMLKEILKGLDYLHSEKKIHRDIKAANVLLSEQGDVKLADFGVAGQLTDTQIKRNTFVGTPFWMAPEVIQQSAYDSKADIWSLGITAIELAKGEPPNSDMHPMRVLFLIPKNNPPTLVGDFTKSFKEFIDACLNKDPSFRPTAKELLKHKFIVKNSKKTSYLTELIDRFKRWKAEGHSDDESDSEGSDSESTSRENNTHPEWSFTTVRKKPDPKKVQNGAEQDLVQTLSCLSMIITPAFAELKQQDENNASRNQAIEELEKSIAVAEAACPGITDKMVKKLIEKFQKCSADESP
# [13] = biological target: Ribosomal protein S6 kinase alpha-6 (Homo sapiens) (UniProt Q9UK32); test: Inhibition of human recombinant RSK4 at 40 nM in presence of ATP by radiometric assay relative to control
# Sequence of Ribosomal protein S6 kinase alpha-6 (Homo sapiens) (Q9UK32 whole entry): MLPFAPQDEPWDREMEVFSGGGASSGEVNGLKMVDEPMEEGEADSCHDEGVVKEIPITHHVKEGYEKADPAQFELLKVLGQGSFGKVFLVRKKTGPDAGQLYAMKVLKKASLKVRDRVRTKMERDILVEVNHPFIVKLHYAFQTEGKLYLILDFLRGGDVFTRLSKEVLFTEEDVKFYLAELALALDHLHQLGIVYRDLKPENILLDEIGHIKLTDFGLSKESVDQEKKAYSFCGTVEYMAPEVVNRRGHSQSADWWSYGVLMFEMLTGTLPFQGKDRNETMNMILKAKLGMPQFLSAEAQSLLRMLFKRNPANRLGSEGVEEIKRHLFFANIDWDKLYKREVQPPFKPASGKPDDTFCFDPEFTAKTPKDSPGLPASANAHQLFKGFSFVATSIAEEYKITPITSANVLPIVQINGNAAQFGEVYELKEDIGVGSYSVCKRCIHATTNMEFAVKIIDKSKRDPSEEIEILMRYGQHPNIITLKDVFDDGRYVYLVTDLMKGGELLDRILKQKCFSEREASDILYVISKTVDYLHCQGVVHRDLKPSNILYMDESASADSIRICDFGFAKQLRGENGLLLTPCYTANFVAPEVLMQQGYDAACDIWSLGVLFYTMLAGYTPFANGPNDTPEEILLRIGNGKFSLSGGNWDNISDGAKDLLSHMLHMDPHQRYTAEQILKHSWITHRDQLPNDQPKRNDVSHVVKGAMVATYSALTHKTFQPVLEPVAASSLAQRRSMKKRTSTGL
# [14] = biological target: Serine/threonine-protein kinase 32C (Homo sapiens) (UniProt Q86UX6); test: Inhibition of human recombinant YANK3 at 40 nM in presence of ATP by radiometric assay relative to control
# Sequence of Tyrosine-protein kinase BTK (Homo sapiens) (Q06187 whole entry): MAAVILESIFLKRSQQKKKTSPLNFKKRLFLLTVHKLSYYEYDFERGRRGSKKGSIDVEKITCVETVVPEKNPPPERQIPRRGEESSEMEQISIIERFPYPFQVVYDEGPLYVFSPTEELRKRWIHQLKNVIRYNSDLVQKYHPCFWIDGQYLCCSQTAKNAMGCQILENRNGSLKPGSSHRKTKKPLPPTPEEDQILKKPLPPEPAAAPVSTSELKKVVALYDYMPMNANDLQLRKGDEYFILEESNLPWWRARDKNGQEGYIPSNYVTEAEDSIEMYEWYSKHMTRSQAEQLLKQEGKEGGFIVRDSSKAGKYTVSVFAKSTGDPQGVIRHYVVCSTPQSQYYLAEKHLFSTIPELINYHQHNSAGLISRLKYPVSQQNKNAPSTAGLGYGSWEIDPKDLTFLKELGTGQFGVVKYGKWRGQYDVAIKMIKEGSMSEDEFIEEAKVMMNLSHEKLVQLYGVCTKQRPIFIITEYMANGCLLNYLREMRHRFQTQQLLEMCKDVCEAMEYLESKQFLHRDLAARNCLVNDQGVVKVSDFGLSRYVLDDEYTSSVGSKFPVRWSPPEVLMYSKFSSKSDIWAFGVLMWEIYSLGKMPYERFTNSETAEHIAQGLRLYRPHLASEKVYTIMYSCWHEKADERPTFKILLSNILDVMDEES
structure (smiles),measurement,setting,value
CNC(=O)c1ccccc1Oc1nc(Nc2cc(OC)c(OC)c(OC)c2)ncc1Br,fold change (FC),[1],0
same,inhibition,[2],7%
same,fold change (FC),[3],0.09
same,inhibition,[4],10%
CC(C)[C@H](NC(=O)c1cc(-c2cnn3cc(-c4ccc(OCCN5CCCCC5)cc4)cnc23)cs1)C(F)(F)F,fold change (FC),[5],0.16
same,inhibition,[6],0%
O=C(N[C@@H](C1CC1)C(F)(F)F)c1cc(-c2cnn3cc(-c4ccc(F)cc4)cnc23)cs1,inhibition,[7],0%
same,inhibition,[8],0%
same,fold change (FC),[9],0
same,fold change (FC),[10],0
same,inhibition,[11],10%
same,inhibition,[12],0%
same,inhibition,[13],0%
same,inhibition,[14],5%
